Rows were chosen to be rich in hits. Some 1.2% of all compounds tested hit in one or more screens of this group.
GC-A act: GC-A (human) enzyme activation; P16066; HEK293 GC-A cells, cGMP TR-FRET, EC30 ANP; 0% at EC30 ANP, 100% saturating ANP; activation, % at 10 µM; hit rate 0.14% among 370,000; AID 1671463; in the data active means activation above about 40%
Target sequence (P16066 whole entry, looked up): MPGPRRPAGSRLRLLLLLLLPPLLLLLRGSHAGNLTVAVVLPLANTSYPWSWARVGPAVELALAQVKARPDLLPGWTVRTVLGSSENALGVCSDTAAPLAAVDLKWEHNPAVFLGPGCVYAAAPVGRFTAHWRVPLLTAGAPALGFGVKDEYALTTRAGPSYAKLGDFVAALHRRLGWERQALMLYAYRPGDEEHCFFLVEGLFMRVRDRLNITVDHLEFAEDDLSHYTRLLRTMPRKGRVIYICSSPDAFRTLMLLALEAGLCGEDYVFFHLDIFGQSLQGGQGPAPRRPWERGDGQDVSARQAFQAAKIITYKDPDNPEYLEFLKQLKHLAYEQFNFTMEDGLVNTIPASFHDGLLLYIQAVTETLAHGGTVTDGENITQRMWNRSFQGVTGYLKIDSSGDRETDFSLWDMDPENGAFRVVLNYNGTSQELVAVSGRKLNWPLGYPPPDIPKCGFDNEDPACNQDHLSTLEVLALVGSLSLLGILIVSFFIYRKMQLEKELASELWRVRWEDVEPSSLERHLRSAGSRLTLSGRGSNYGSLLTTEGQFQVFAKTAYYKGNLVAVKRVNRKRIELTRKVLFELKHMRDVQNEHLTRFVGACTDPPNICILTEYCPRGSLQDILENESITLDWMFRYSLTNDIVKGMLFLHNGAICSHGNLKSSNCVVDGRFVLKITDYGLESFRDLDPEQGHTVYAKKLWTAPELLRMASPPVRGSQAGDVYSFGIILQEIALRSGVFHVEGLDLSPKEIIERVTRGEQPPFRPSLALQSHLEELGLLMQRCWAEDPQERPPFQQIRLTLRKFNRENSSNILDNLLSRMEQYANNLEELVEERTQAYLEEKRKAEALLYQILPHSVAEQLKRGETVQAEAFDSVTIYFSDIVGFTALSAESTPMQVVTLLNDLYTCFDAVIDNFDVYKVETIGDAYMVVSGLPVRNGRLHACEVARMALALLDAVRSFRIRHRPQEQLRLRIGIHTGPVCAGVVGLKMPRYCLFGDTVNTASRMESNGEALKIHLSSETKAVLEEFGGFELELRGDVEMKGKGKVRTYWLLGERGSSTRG
HCV core dimer: blocks dimerization of HCV core protein; TR-FRET GST/Flag-core106 dimerization, 1536-well; inhibition, % at 5 µM; hit rate 0.33% among 300,000;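 active means inhibition above the mean of all tested compounds plus 3 SD, set per screening campaign, cut at about 45% in these data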
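Test system: GST/Flag-tagged HCV core106 proteins; Medium: KF-containing HEPES buffer, pH 7.45, DTT, CHAPS, BSA; Times: compound-protein-antibody incubation 4 h at 22.5 °C; Detection: TR-FRET 671 and 617 nm emission; Benchmarks: wells lacking GST-core106 and wells with excess unlabelled core106.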
GC-B act: GC-B (human) receptor activation; AID 1920062; HEK293-GC-B cells, CNP EC30, cGMP TR-FRET; 0% at EC30 CNP, 100% saturating CNP; hit rate 0.11% among 370,000; activation, % at 10 µM;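 active means activation at 10 µM reaching about 35% in either raw or pattern-adjusted values, limit read from the data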
ASAP1 GAP inh: ASAP1 ArfGAP inhibition; Q9ULH1; ASAP1-stimulated ARF1 GTP hydrolysis, GDP FP detection; inhibition, % at 16.5 µM; hit rate 0.19% among 360,000; in the data active means inhibition above about 25%
Fh CTSL1 inh: cathepsin L1 inhibition, PFM18AAP counter-screen. inhibition, % at 5.96 µM. AID 1906. recombinant F. hepatica cathepsin L1, Z-Leu-Arg-MCA fluorescence. hit rate 0.49% among 300,000;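 active means inhibition above the mean of all tested compounds plus 3 SD, set per screening campaign, cut at about 17% in these data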
ARFGAP1 inhibitor: rat ARFGAP1 inhibition | Arfgap1-stimulated ARF1 GTP hydrolysis, GDP FP detection | inhibition, % at 16.5 µM | hit rate 0.26% among 360,000;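 active means inhibition above a per-plate limit, mean inhibition of low control wells plus 3 SD, cut at about 25% in these data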
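Replicates: Single well per compound | Assay system: Truncated rat Arfgap1 GAP domain | Control set: No-Arfgap1 wells (100%) versus DMSO full-reaction wells (0%) | Times: Enzyme reaction 120 min at 25 °C after 20 min preincubation | Reagent: Human ARF1(Δ1-17)-GTP substrate | Measured by: Tracer-displacement fluorescence polarization with EDTA stop, 620/688 nm | Measure: Percent inhibition of Arfgap1-stimulated GTP hydrolysis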
Hits are given with their value; n = inactive; x = not tested or not shown.

SMILES	GC-A act	HCV core dimer	GC-B act	ASAP1 GAP inh	Fh CTSL1 inh	ARFGAP1 inhibitor
Cc1ccc(/C=C(\NC(=O)c2ccccc2)C(=O)OCc2ccccc2)cc1	n	n	n	n	22	n
COC(CNC(=O)CN1C(=O)COc2ccc(S(=O)(=O)N3CCOCC3)cc21)OC	n	n	n	n	n	n
Nc1c(C(=O)c2ccccc2)sc(Nc2ccccc2)c1S(=O)(=O)c1ccccc1	n	n	n	n	19	n
CC1CCCC(C)N1NC(=O)Cc1ccccc1 (stereo not given)	n	n	n	n	n	n
NC(=O)c1nsc(C(=O)N(CC(=O)NC2CCCC2)c2cccc(C(F)(F)F)c2)c1N	n	n	n	n	20	n
CC1(C)Cc2c(C#N)c(N3CCN(C(=O)c4ccco4)CC3)nc(-c3ccco3)c2CS1	n	72	n	n	n	n
O=C(Nc1cc(C(=O)N2CCCC2)ccc1N1CCCC1)c1ccccc1	n	n	n	n	n	n
Cc1ccn2c(=O)nc(SCC(=O)N3CCCC3)nc2c1	n	n	n	n	17	n
CC1Cc2ccccc2N1CC(=O)c1c(N)n(Cc2ccccc2)c(=O)n(C)c1=O (stereo not given)	n	n	n	n	n	n
Cc1ccccc1NS(=O)(=O)c1ccc(C(=O)N2CCC2)cc1	n	n	n	n	19	n
COc1cc(OC)c(C2SCCN2S(=O)(=O)c2ccc(F)cc2)cc1OC (stereo not given)	n	n	n	n	n	n
Cc1ccccc1-c1nc(CS(=O)CC(=O)NCc2ccccc2)c(C)o1 (stereo not given)	n	n	n	n	n	n
CCOC(=O)c1ccccc1OCc1cc(/C=N/NC(=O)c2ccncc2)ccc1OC	n	n	n	n	n	n
CN(C)S(=O)(=O)NCCNC(=O)c1cc(OCC(F)(F)F)ccc1OCC(F)(F)F	n	n	n	n	n	n
c1ccc(Cc2nnc3sc(C4COc5ccccc5O4)nn23)cc1 (stereo not given)	n	n	n	n	18	n
COC(CNC(=O)c1ccc2c(c1)ncn2-c1ccc(F)c(F)c1)OC	n	n	n	n	18	n
CC(=O)Oc1oc(-c2ccccc2)nc1C=Nc1ccc(N(C)C)cc1	n	n	n	n	18	n
CCOC(=O)c1cnc2c(c(C)nn2-c2ccc(C)cc2)c1Cl	60	x	n	n	x	n
N#CCCN1CCN(C(=S)c2ccc(-c3ccc(Cl)c(Cl)c3)o2)CC1	n	n	61	n	n	n
CC1(c2ccccc2Cl)NC(=O)N(CC(=O)N2CCc3ccccc3C2)C1=O (stereo not given)	n	x	n	n	x	n
O=C(NCc1ccccc1)C1=C[C@H](C2CCCCC2)C[C@H](OCCCCO)O1	n	n	n	n	n	n
CC(CC(=O)Nc1ccccc1C(F)(F)F)c1ccccc1 (stereo not given)	n	n	n	n	n	n
Cc1ccc(NC(=O)c2sc(N)nc2-c2ccc([N+](=O)[O-])cc2)cc1C	n	n	n	n	n	n
CCOc1ccc(-n2c([S-])c(C(=O)Nc3ccc(S(=O)(=O)N4CCOCC4)cc3)[n+]3cc(C(N)=O)ccc23)cc1	n	n	n	n	n	n
N#C/C(=C\c1ccc(O)c(Br)c1)C(=O)NCc1ccccc1	n	n	n	n	22	n
SMILES	GC-A act	HCV core dimer	GC-B act	ASAP1 GAP inh	Fh CTSL1 inh	ARFGAP1 inhibitor
COc1cc(C(C)=O)ccc1Oc1ncnc2c1cnn2-c1ccc(F)cc1	47.1	n	n	n	n	n
Cc1nc(-c2ccc(S(=O)(=O)N3CCN(C(c4ccccc4)c4ccccc4)CC3)s2)cs1	n	n	n	n	n	n
CCC(C)[C@H](NC(=O)[C@@H]1CSC2c3ccccc3C(=O)N21)C(=O)NCC1CCCO1 (stereo not given in full)	n	n	n	n	17.3	n
Cc1c(OCC(=O)NCc2ccccn2)ccc2c3c(c(=O)oc12)CCCC3	n	n	n	n	n	n
COc1ccc(OC)c2c1C(=O)c1ccccc1C2=O	n	n	n	n	n	n
CC(C)CC(NC(=O)/C(=C\c1ccco1)NC(=O)c1ccco1)C(=O)O (stereo not given)	n	n	n	n	38	n
CC(C)(C)C(=O)Nc1ccccc1C(=O)N1CCCC1	n	n	n	n	17	n
CC1=NN(c2nc(N)nc(/C(C#N)=C/c3ccc([N+](=O)[O-])o3)n2)C(C)(C)C1	46.1	x	40.9	n	x	n
Cc1ccc(S(=O)(=O)NCC(=O)NCc2cc(=O)n(C)c(=O)n2C)cc1C	n	n	n	n	n	n
CC(C)NC(=O)CC(=O)N/N=C/c1ccccc1F	n	n	n	n	n	n
CC(C)(C)c1ccc(-c2nnc(SCCC#N)n2C2CCCC2)cc1	n	n	n	n	n	n
Cc1ccc(-c2csc(NC(=O)c3ccc([N+](=O)[O-])o3)n2)cc1	n	n	n	n	17	n
Cc1cc(C(=O)Cn2ncc(Cl)c(Cl)c2=O)c(C)n1CC(F)(F)F	45	n	56	n	n	n
CC(=O)Nc1cc(OC(C)=O)c2nonc2c1OC(C)=O	n	n	n	n	110	n
O=C(CN1CCN(Cc2ccccc2)CC1)Nc1cccc(S(=O)(=O)N2CCCCCC2)c1	n	n	n	n	n	n
CCOC(=O)[C@H]1[C@H]2COc3ccc(Br)cc3[C@H]2N2C(=O)CN(CCc3c[nH]c4ccccc34)C(=O)[C@@]12C	n	x	n	n	x	n
COc1ccc(Nc2c(-c3ccco3)nc3ccc(C)cn23)cc1	n	n	36	n	n	n
CC(C)[C@H](NC(=O)C1(c2ccccc2)CCN(C(=O)OC(C)(C)C)CC1)C(=O)O	n	n	n	n	27	n
CC(=O)c1cccc(NC(=O)Oc2ccccc2)c1	n	n	n	n	n	n
CCOC(=O)/C=C(\C)Sc1cc(O)c2ccccc2c1O	n	x	n	29	x	n
COc1ccc(Cn2c(=O)n(Cc3ccco3)c(=N)c3c4c(sc32)COC(C)(C)C4)cc1	56	n	56	n	n	n
CC1=Nn2c(nnc2-c2cc(C)[nH]n2)SC1	n	n	n	n	n	n
COc1cc(OC)c(OC)cc1CN1CCN(S(=O)(=O)c2ccc(NC(C)=O)cc2)CC1	n	n	n	n	n	n
CCOC(=O)CSc1nc(-c2ccccc2)ns1	55	n	n	n	n	n
CC(C)(C)c1ccc(-n2nc(C#N)c(Cl)cc2=O)cc1	69	x	74	n	x	n
CC1CCCC2(C1)NC(=S)c1c(sc3c1CCCC3)N2 (stereo not given)	n	53	n	n	n	n
CCc1sc(C(=O)Nc2ccc(N3CCOCC3)cc2)cc1C	n	x	n	n	x	n
CCOC(=O)CSc1cc(-c2ccccc2)nc2ncnn12	n	n	42	n	n	n
